# Assay results reported in ChEMBL document CHEMBL2424572 (J Med Chem, 2013).
# pIC50: −log10 of the molar value.
# How the values were obtained:
# Collagenase 3 = Collagenase 3 (Homo sapiens, UniProt P45452); assay: Inhibition of MMP-13 (unknown origin) using 7-methoxycoumarin-4-yl)acetyl-Pro-Leu-Gly-Leu-(3-(2,4-dinitrophenyl)-L-2,3-diamino-propionyl)Ala-Arg-NH2 as substrate preincubated for 30 mins followed by substrate addition by fluorescence assay
# In short: (§1)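 Activated MMP (2 nM) preincubated with inhibitor (10 pM to 1 mM) in 50 mM Tris-HCl pH 7.5, 0.2 M NaCl, 5 mM CaCl2, 20 μM ZnSO4, 0.05% Brij 35, 37 °C for 30 min.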
# [1] = biological target: 72 kDa type IV collagenase (Homo sapiens, UniProt P08253); assay: Inhibition of MMP-2 (unknown origin) using 7-methoxycoumarin-4-yl)acetyl-Pro-Leu-Gly-Leu-(3-(2,4-dinitrophenyl)-L-2,3-diamino-propionyl)Ala-Arg-NH2 as substrate preincubated for 30 mins followed by substrate addition by fluorescence assay; in short: as §1
# Sequence of 72 kDa type IV collagenase (P08253 whole entry): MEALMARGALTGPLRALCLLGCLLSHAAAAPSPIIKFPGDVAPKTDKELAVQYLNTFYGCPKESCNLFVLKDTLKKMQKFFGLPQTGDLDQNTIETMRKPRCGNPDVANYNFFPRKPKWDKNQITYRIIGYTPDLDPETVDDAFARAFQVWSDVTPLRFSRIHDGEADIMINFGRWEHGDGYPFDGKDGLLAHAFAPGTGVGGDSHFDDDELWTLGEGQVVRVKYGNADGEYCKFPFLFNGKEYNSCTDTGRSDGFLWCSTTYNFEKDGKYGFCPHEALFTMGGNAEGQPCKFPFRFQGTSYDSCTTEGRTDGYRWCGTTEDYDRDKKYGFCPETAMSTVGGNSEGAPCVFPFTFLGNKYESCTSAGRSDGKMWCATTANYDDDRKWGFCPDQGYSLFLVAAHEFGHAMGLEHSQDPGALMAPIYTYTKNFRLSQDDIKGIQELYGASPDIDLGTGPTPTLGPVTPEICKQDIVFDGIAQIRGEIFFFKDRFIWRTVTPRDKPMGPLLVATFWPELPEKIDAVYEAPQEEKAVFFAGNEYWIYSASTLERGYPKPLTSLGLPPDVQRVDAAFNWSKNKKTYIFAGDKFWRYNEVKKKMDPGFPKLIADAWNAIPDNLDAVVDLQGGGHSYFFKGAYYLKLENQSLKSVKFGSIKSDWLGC
# Neutrophil collagenase = Neutrophil collagenase (Homo sapiens, UniProt P22894); assay: Inhibition of MMP-8 (unknown origin) using 7-methoxycoumarin-4-yl)acetyl-Pro-Leu-Gly-Leu-(3-(2,4-dinitrophenyl)-L-2,3-diamino-propionyl)Ala-Arg-NH2 as substrate preincubated for 30 mins followed by substrate addition by fluorescence assay; in short: as §1
# Sequence of Neutrophil collagenase (P22894 whole entry): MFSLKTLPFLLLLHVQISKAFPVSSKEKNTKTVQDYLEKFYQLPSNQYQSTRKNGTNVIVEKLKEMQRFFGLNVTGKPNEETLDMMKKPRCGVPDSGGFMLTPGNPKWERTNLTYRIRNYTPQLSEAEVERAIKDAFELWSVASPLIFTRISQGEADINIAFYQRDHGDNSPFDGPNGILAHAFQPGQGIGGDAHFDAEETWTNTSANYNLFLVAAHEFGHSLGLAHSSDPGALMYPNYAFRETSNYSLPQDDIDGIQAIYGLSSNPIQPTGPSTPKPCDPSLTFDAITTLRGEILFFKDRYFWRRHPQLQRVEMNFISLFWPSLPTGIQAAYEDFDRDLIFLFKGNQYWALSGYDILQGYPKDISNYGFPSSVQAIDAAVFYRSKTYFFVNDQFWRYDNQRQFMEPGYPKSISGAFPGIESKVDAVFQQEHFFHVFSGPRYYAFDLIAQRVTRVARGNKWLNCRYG
# [2] = biological target: Matrix metalloproteinase-9 (Homo sapiens, UniProt P14780); assay: Inhibition of MMP-9 (unknown origin) using 7-methoxycoumarin-4-yl)acetyl-Pro-Leu-Gly-Leu-(3-(2,4-dinitrophenyl)-L-2,3-diamino-propionyl)Ala-Arg-NH2 as substrate preincubated for 30 mins followed by substrate addition by fluorescence assay; in short: as §1
# Sequence of Matrix metalloproteinase-9 (P14780 whole entry): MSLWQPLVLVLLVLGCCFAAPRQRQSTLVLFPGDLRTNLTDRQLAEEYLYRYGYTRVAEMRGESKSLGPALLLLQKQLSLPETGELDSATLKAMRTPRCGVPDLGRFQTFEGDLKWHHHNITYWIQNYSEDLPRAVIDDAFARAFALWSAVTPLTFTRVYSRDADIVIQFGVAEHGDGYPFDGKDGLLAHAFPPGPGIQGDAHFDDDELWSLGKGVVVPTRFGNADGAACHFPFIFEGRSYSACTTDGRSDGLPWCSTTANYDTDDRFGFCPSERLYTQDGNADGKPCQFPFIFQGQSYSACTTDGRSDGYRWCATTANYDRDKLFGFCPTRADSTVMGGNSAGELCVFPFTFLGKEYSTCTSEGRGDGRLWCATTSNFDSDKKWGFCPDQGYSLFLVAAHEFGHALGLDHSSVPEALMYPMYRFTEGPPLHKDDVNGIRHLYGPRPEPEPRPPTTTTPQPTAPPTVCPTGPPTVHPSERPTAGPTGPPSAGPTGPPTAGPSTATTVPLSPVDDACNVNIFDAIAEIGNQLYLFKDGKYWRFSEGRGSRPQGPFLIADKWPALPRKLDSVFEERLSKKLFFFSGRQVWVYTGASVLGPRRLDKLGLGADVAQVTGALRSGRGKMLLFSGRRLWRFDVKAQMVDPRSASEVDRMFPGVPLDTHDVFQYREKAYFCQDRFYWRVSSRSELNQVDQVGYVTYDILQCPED
# [3] = 1-octanol-PBS buffer partition coefficient, log D of the compound at 20 kBq after 1 min by gamma counting analysis; format: physicochemical
# Mus musculus [4] = assay: Biodistribution in wild type CD1 mouse small intestine assessed as metabolite 5 at 11.1 MBq, iv measured at 30 mins by gamma counting-based HPLC analysis; format: ADME, organism-based; conditions: in vivo, 0.5 h
# In short: (§2)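 About 11.1 MBq injected by tail vein (≤200 μL) into three mice, killed 30 min p.i. Tissues weighed and homogenized in 1% SDS/PBS, extracted with acetonitrile/acetic acid, frozen on dry ice, thawed, centrifuged 13000 rpm 8 min. Supernatants gamma-counted against a dose aliquot for %ID/g, then radio-HPLC on C18 (acetonitrile/water, 0.05% TFA).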
# Kidney = assay: Biodistribution in wild type CD1 mouse kidney assessed as metabolite 3 at 11.1 MBq, iv measured at 30 mins by gamma counting-based HPLC analysis; format: ADME, organism-based; conditions: in vivo, 0.5 h; in short: as §2
# Mus musculus [5] = assay: Biodistribution in […] mouse myocardium at 250 kBq/g, iv after 90 to 120 mins by PET analysis; format: ADME, organism-based; conditions: in vivo
# In short: (§3)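 Tracer dosed at 250 kBq/g body weight as a tail-vein bolus (100 μL, flushed with 100 μL saline) into C57/Bl6 mice, then PET scanning on a submillimeter-resolution small-animal scanner. Time-activity curves were drawn for regions of interest as %ID; images cover frames up to 90−120 min p.i.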
# Serum = assay: Metabolic stability in mouse serum at 5 MBq after 30 to 120 mins by radio-HPLC analysis; format: ADME, cell-free
# In short: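 PBS-formulated radioligand (20 μL, 5 MBq) added to 200 μL mouse serum at 37 °C. 20 μL samples taken at 10−120 min, quenched in MeOH/CH2Cl2 1:1 and centrifuged 2 min. Organic layer analysed by radio-HPLC, isocratic 35% CH3CN/water (0.1% TFA) for 13 min, then gradient.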
# Mus musculus [6] = assay: Biodistribution in wild type CD1 mouse gall bladder assessed as metabolite 1 at 11.1 MBq, iv measured at 30 mins by gamma counting-based HPLC analysis; format: ADME, organism-based; conditions: in vivo, 0.5 h; in short: as §2
# Mus musculus [7] = assay: Biodistribution in wild type CD1 mouse gall bladder assessed as metabolite 4 at 11.1 MBq, iv measured at 30 mins by gamma counting-based HPLC analysis; format: ADME, organism-based; conditions: in vivo, 0.5 h; in short: as §2
# Muscle tissue = assay: Biodistribution in […] mouse muscle at 250 kBq/g, iv after 90 to 120 mins by PET analysis; format: ADME, organism-based; conditions: in vivo; in short: as §3
# Mus musculus [8] = assay: Biodistribution in wild type CD1 mouse small intestine assessed as metabolite 1 at 11.1 MBq, iv measured at 30 mins by gamma counting-based HPLC analysis; format: ADME, organism-based; conditions: in vivo, 0.5 h; in short: as §2
# Lung = assay: Biodistribution in […] mouse lung at 250 kBq/g, iv after 90 to 120 mins by PET analysis; format: ADME, organism-based; conditions: in vivo; in short: as §3
# Mus musculus [9] = assay: Biodistribution in wild type CD1 mouse small intestine assessed as metabolite 3 at 11.1 MBq, iv measured at 30 mins by gamma counting-based HPLC analysis; format: ADME, organism-based; conditions: in vivo, 0.5 h; in short: as §2
# Mus musculus [10] = assay: Biodistribution in wild type CD1 mouse gall bladder assessed as metabolite 5 at 11.1 MBq, iv measured at 30 mins by gamma counting-based HPLC analysis; format: ADME, organism-based; conditions: in vivo, 0.5 h; in short: as §2
# Brain = assay: Biodistribution in […] mouse brain at 250 kBq/g, iv after 90 to 120 mins by PET analysis; format: ADME, organism-based; conditions: in vivo; in short: as §3
# Mus musculus [11] = assay: Biodistribution in wild type CD1 mouse gall bladder assessed as metabolite 2 at 11.1 MBq, iv measured at 30 mins by gamma counting-based HPLC analysis; format: ADME, organism-based; conditions: in vivo, 0.5 h; in short: as §2
SMILES,pIC50 (Collagenase 3),pIC50 [1],pIC50 (Neutrophil collagenase),pIC50 [2],also measured
COc1ccc(S(=O)(=O)N(CCn2cc(CCCF)nn2)[C@@H](C(=O)NO)C(C)C)cc1,10.30,9.15,9.40,10.15,–
COc1ccc(S(=O)(=O)N(CCn2cc(CCCCOc3cccnc3F)nn2)[C@@H](C(=O)NO)C(C)C)cc1,10.40,9.05,9.30,9.52,–
CC(C)[C@H](C(=O)NO)N(CCn1cc(CN(C)S(=O)(=O)c2ccc(F)cc2)nn1)S(=O)(=O)c1ccc(OCCF)cc1,9.00,8.05,8.30,7.96,–
Cc1ccc(S(=O)(=O)N(CCn2cc(COCCOCCOCCOCCOCCF)nn2)[C@@H](C(=O)NO)C(C)C)cc1,10.00,8.52,8.70,9.40,–
CC(C)[C@H](C(=O)NO)N(Cc1cn(CCOCCOCCOCCF)nn1)S(=O)(=O)c1ccc(OCCF)cc1,9.22,8.70,9.70,9.70,–
Cc1ccc(S(=O)(=O)N(CCn2cc(CCCF)nn2)[C@@H](C(=O)NO)C(C)C)cc1,9.52,8.70,9.05,8.52,–
COc1ccc(S(=O)(=O)N(CCn2cc(COCCOCCOCCOCCOCCF)nn2)[C@@H](C(=O)NO)C(C)C)cc1,8.22,8.40,9.00,8.70,–
CC(C)[C@H](C(=O)NO)N(CCn1cc(COCCOCCOCCOCCOCCF)nn1)S(=O)(=O)c1ccc(OCCF)cc1,8.15,8.30,7.46,8.00,–
CC(C)[C@H](C(=O)NO)N(CCn1cc(CCCCOc2cccnc2F)nn1)S(=O)(=O)c1ccc(OCCF)cc1,10.15,9.40,10.30,9.10,–
CC(C)[C@H](C(=O)NO)N(CCn1cc(CCCF)nn1)S(=O)(=O)c1ccc(OCCF)cc1,10.15,8.70,9.40,8.70,–
COc1ccc(S(=O)(=O)N(CCn2cc(CN(C)S(=O)(=O)c3ccc(F)cc3)nn2)[C@@H](C(=O)NO)C(C)C)cc1,9.00,8.52,9.00,8.52,–
CC(C)[C@H](C(=O)NO)N(Cc1cn(CCF)nn1)S(=O)(=O)c1ccc(OCCF)cc1,9.15,8.70,8.70,8.15,–
COc1ccc(S(=O)(=O)N(CCN=[N+]=[N-])[C@@H](C(=O)NO)C(C)C)cc1,8.05,9.05,8.70,8.22,–
CC(C)[C@H](C(=O)NO)N(CCn1cc(CNS(=O)(=O)c2ccc(F)cc2)nn1)S(=O)(=O)c1ccc(OCCF)cc1,10.00,8.40,9.15,8.52,–
CC(C)[C@H](C(=O)NO)N(CCN=[N+]=[N-])S(=O)(=O)c1ccc(OCCF)cc1,9.00,8.40,9.00,8.40,–
CC(C)[C@H](C(=O)NO)N(Cc1cn(CCOCCOCCOCCOc2cccnc2F)nn1)S(=O)(=O)c1ccc(OCCF)cc1,9.52,9.30,9.52,9.70,–
Cc1ccc(S(=O)(=O)N(CCN=[N+]=[N-])[C@@H](C(=O)NO)C(C)C)cc1,9.00,8.40,9.00,8.40,–
Cc1ccc(S(=O)(=O)N(CCn2cc(CCCCOc3cccnc3F)nn2)[C@@H](C(=O)NO)C(C)C)cc1,8.52,8.52,8.40,8.22,–
COc1ccc(S(=O)(=O)N(CCn2cc(CNS(=O)(=O)c3ccc(F)cc3)nn2)[C@@H](C(=O)NO)C(C)C)cc1,10.05,8.30,9.70,9.22,–
COc1ccc(S(=O)(=O)N(CCn2cc(CCC[18F])nn2)[C@@H](C(=O)NO)C(C)C)cc1,–,–,–,–,logD at 1 min [3]: 1.25; Drug uptake (Mus musculus [4]): 2.47 % ID/g; Drug uptake (Kidney): 0.67 % ID/g; Drug uptake (Mus musculus [5]): Not Active; Stability (Serum): Stable; Drug uptake (Mus musculus [6]): 6.21 % ID/g; Drug uptake (Mus musculus [7]): 15.97 % ID/g; Drug uptake (Muscle tissue): Not Active; Drug uptake (Mus musculus [8]): 4.32 % ID/g; Drug uptake (Lung): Not Active; Drug uptake (Mus musculus [9]): 30.27 % ID/g; Drug uptake (Mus musculus [10]): 3.55 % ID/g; Drug uptake (Brain): Not Active; Drug uptake (Mus musculus [11]): 7.1 % ID/g
